Data from ChEMBL document CHEMBL1138348, “A p-[18F]fluoroethoxyphenyl bicyclic nucleoside analogue as a potential positron emission tomography imaging agent for varicella-zoster virus thymidine kinase gene expression” (J Med Chem, 2007).

Tests used:
Kidney [1] = test: Biodistribution in NMRI mouse kidney assessed as radioactivity after 60 mins; assay type: ADME, organism-based; conditions: in vivo, 1 h
In short: (§1)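 Male NMRI mice (37–43 g) given 0.1 mL HPLC-purified tracer (diluted in water for injection, EtOH <5%; 37 MBq/mL for 11C tracer, 3.7 MBq/mL for 18F tracer) via tail vein under ketamine/xylazine ip anaesthesia. Decapitation at 2 or 60 min, n=3 per time point. Organs dissected, weighed, gamma counted. Results given as %ID (cpm organ/total cpm recovered) or SUV. Blood mass taken as 7% of body mass. Mean ± SD.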

Mus musculus [2] = organism: Mus musculus; test: Biodistribution in NMRI mouse carcass assessed as radioactivity after 2 mins; assay type: ADME, organism-based; conditions: in vivo; in short: as §1
Plasma [3] = test: Metabolic stability in mouse plasma assessed as radioactivity after 10 mins; assay type: ADME, cell-free
In short: (§2)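 Plasma taken 2, 10 or 30 min after iv 18F tracer in normal mice (n=2 per time point), and urine collected at 60 min by manual bladder voiding. Samples spiked with authentic non-radioactive compound and applied without pretreatment to an Oasis HLB column in-line with a C18 RP-HPLC column. Eluate collected as 1 mL fractions and gamma counted. Result given as intact tracer as % of recovered radioactivity.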

Blood [4] = test: Drug uptake in mouse blood assessed as radioactivity at 11.5 MBq after 10 mins; assay type: ADME, tissue-based
In short: (§3)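 About 11.5 MBq of 18F tracer injected iv into mice. Decapitation at 2, 10 or 30 min, n=2 per time point. Blood collected into K2EDTA tubes, weighed and gamma counted. Plasma separated by centrifugation (1837g, 10 min) and counted. Values given as %ID/g normalised to sample weight and injected dose; plasma/whole-blood ratio also derived.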

Nucleic Acid [5] = test: Ratio of drug level in plasma to whole blood in mouse assessed as radioactivity at 11.5 MBq, iv after 2 mins; assay type: ADME, organism-based; conditions: in vivo
In short: (§4)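 Normal mice given about 11.5 MBq of the [18F] tracer iv, killed by decapitation at 2, 10 or 30 min pi (n = 2 per time). Blood was collected into a K2EDTA tube, weighed and gamma-counted, then centrifuged at 1837g for 10 min. Plasma was weighed and counted. Counts were normalised to sample weight and injected dose as %ID/g, and plasma %ID/g was divided by whole-blood %ID/g.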

Nucleic Acid [6] = test: Ratio of drug level in plasma to whole blood in mouse assessed as radioactivity at 11.5 MBq, iv after 10 mins; assay type: ADME, organism-based; conditions: in vivo; in short: as §4
Intestine [7] = test: Biodistribution in NMRI mouse intestine assessed as radioactivity after 60 mins; assay type: ADME, organism-based; conditions: in vivo, 1 h; in short: as §1
Muscle tissue [8] = test: Drug uptake in mouse muscle assessed as radioactivity at 11.5 MBq after 30 mins; assay type: ADME, tissue-based; conditions: in vivo, 0.5 h
In short: (§5)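 Normal mice given 11.5 MBq of 18F tracer. Killed at 2, 10 or 30 min, two animals per time point. Left and right femur and muscle collected, weighed and gamma counted. Uptake given as %ID/g.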

Lung [9] = test: Biodistribution in NMRI mouse lungs assessed as radioactivity after 60 mins; assay type: ADME, organism-based; conditions: in vivo, 1 h; in short: as §1
Mus musculus [10] = organism: Mus musculus; test: Biodistribution in NMRI mouse urine assessed as radioactivity after 2 mins; assay type: ADME, organism-based; conditions: in vivo; in short: as §1
Muscle tissue [11] = test: Drug uptake in mouse muscle assessed as radioactivity at 11.5 MBq after 2 mins; assay type: ADME, tissue-based; conditions: in vivo; in short: as §5
Mus musculus [12] = organism: Mus musculus; test: Biodistribution in NMRI mouse spleen + pancreas assessed as radioactivity after 60 mins; assay type: ADME, organism-based; conditions: in vivo, 1 h; in short: as §1
Femur [13] = test: Drug uptake in mouse femur bone assessed as radioactivity at 11.5 MBq after 10 mins; assay type: ADME, tissue-based; conditions: in vivo; in short: as §5
Heart [14] = test: Biodistribution in NMRI mouse heart assessed as radioactivity after 60 mins; assay type: ADME, organism-based; conditions: in vivo, 1 h; in short: as §1
[15] = Drug uptake in LV-VZVTK-IP transduced 293T cells assessed as radioactivity at 185 kBq after 3 hrs; assay type: ADME, cell-based; conditions: human, hek-293t
In short: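 293T cells stably transduced with lentivirus carrying VZV-tk-IRES-pac (kept in 1 µg/mL puromycin), alongside untransduced control 293T cells. Plated in triplicate at 200 000 cells/well. After 24 h, fresh medium with HPLC-purified tracer added: 1.1 MBq (11C tracer, 0.5 h) or 185 kBq (18F tracer, 3 h), 37 °C. Cells washed with ice-cold PBS and lysed. Gamma counting. Uptake given as % of total radioactivity per mg protein (Bio-Rad assay).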

Blood [16] = test: Drug uptake in mouse blood assessed as radioactivity at 11.5 MBq after 30 mins; assay type: ADME, tissue-based; conditions: 0.5 h; in short: as §3
[17] = Metabolic stability in mouse urine assessed as radioactivity after 1 hr; assay type: ADME, tissue-based; in short: as §2
Nucleic Acid [18] = test: Ratio of drug level in femur bone to blood in mouse assessed as radioactivity at 11.5 MBq, iv after 30 mins; assay type: ADME, organism-based; conditions: other tissue, 0.5 h
In short: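 Normal mice injected with 11.5 MBq of the [18F] tracer and killed at 2, 10 or 30 min pi (two animals per time). Left and right femurs were collected, weighed and gamma-counted, and uptake was expressed as %ID/g. Blood %ID/g was reported at the same time points.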

Blood [19] = test: Biodistribution in NMRI mouse blood assessed as radioactivity after 60 mins; assay type: ADME, organism-based; conditions: in vivo, 1 h; in short: as §1
Stomach [20] = test: Biodistribution in NMRI mouse stomach assessed as radioactivity after 60 mins; assay type: ADME, organism-based; conditions: in vivo, 1 h; in short: as §1
Mus musculus [21] = organism: Mus musculus; test: Biodistribution in NMRI mouse spleen + pancreas assessed as radioactivity after 2 mins; assay type: ADME, organism-based; conditions: in vivo; in short: as §1
Brain [22] = test: Biodistribution in NMRI mouse brain assessed as radioactivity after 60 mins; assay type: ADME, organism-based; conditions: in vivo, 1 h; in short: as §1
Kidney [23] = test: Biodistribution in NMRI mouse kidney assessed as radioactivity after 2 mins; assay type: ADME, organism-based; conditions: in vivo; in short: as §1
Lung [24] = test: Biodistribution in NMRI mouse lungs assessed as radioactivity after 2 mins; assay type: ADME, organism-based; conditions: in vivo; in short: as §1
Liver [25] = test: Biodistribution in NMRI mouse liver assessed as radioactivity after 2 mins; assay type: ADME, organism-based; conditions: in vivo; in short: as §1
Femur [26] = test: Drug uptake in mouse femur bone assessed as radioactivity at 11.5 MBq after 30 mins; assay type: ADME, tissue-based; conditions: in vivo, 0.5 h; in short: as §5
[27] = Partition coefficient, log P in 1-octanol and phosphate buffer at pH 7.4; assay type: physicochemical; conditions: 1-octanol/phosphate buffer
In short: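 HPLC-isolated tracer (about 550 kBq 11C or 185 kBq 18F) partitioned between 1-octanol and 0.025 M phosphate buffer pH 7.4 (2 mL each). Vortexed 2 min at room temperature, centrifuged 1837 g for 5 min. Aliquots of both phases weighed and gamma counted. P calculated as the cpm/mL ratio after density correction; n=6.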

Plasma [28] = test: Metabolic stability in mouse plasma assessed as radioactivity after 30 mins; assay type: ADME, cell-free; conditions: 0.5 h; in short: as §2
Brain [29] = test: Biodistribution in NMRI mouse brain assessed as radioactivity after 2 mins; assay type: ADME, organism-based; conditions: in vivo; in short: as §1
Femur [30] = test: Drug uptake in mouse femur bone assessed as radioactivity at 11.5 MBq after 2 mins; assay type: ADME, tissue-based; conditions: in vivo; in short: as §5
Stomach [31] = test: Biodistribution in NMRI mouse stomach assessed as radioactivity after 2 mins; assay type: ADME, organism-based; conditions: in vivo; in short: as §1
Mus musculus [32] = organism: Mus musculus; test: Biodistribution in NMRI mouse carcass assessed as radioactivity after 60 mins; assay type: ADME, organism-based; conditions: in vivo, 1 h; in short: as §1
Mus musculus [33] = organism: Mus musculus; test: Biodistribution in NMRI mouse urine assessed as radioactivity after 60 mins; assay type: ADME, organism-based; conditions: in vivo, 1 h; in short: as §1
Blood [34] = test: Biodistribution in NMRI mouse blood assessed as radioactivity after 2 mins; assay type: ADME, organism-based; conditions: in vivo; in short: as §1
Liver [35] = test: Biodistribution in NMRI mouse liver assessed as radioactivity after 60 mins; assay type: ADME, organism-based; conditions: in vivo, 1 h; in short: as §1
Intestine [36] = test: Biodistribution in NMRI mouse intestine assessed as radioactivity after 2 mins; assay type: ADME, organism-based; conditions: in vivo; in short: as §1
Heart [37] = test: Biodistribution in NMRI mouse heart assessed as radioactivity after 2 mins; assay type: ADME, organism-based; conditions: in vivo; in short: as §1
Plasma [38] = test: Metabolic stability in mouse plasma assessed as radioactivity after 2 mins; assay type: ADME, cell-free; in short: as §2
Blood [39] = test: Drug uptake in mouse blood assessed as radioactivity at 11.5 MBq after 2 mins; assay type: ADME, tissue-based; in short: as §3
Nucleic Acid [40] = test: Ratio of drug level in plasma to whole blood in mouse assessed as radioactivity at 11.5 MBq, iv after 30 mins; assay type: ADME, organism-based; conditions: in vivo, 0.5 h; in short: as §4
[41] = Inhibition of Varicella zoster virus thymidine kinase; parameters: species or system Human alphaherpesvirus 3
In short: (§6)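 Purified recombinant VZV TK (7.75 ng), HSV-1 TK (226 ng) or human cytosolic TK-1 (455 ng) in 50 mM Tris-HCl pH 8.0, 2.5 mM MgCl2, 10 mM DTT, 2.5 mM ATP, 1 mg/mL BSA, 10 mM NaF, with 1 µM final [CH3-3H]dThd substrate. Incubated 30 min at 37 °C with varied compound concentrations; the reaction was linear over this time. Product bound on DE-81 filters, washed, and counted by liquid scintillation. Result reported as IC50.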

[42] = target: T1, Thymidine kinase, cytosolic (Homo sapiens, UniProt P04183); test: Inhibition of human cytosolic thymidine kinase 1; in short: as §6
T1 sequence (P04183 whole entry): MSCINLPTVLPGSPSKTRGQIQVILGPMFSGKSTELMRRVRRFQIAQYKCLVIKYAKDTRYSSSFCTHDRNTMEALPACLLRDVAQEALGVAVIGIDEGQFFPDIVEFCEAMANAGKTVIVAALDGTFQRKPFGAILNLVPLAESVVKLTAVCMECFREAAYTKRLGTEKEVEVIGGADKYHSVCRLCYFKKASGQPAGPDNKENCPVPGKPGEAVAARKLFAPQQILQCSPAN

[43] = Inhibition of HSV1 thymidine kinase; parameters: species or system Human alphaherpesvirus 1; in short: as §6

O=c1nc2oc(-c3ccc(OCC[18F])cc3)cc2cn1[C@H]1C[C@H](O)[C@@H](CO)O1
Drug uptake (Kidney [1]): 1.1 %ID | Drug uptake (Mus musculus [2]): 18.3 %ID | Stability (Plasma [3]): 82% | Drug uptake (Blood [4]): 1.42 % ID/g | Ratio (Nucleic Acid [5]): 1.39 | Ratio (Nucleic Acid [6]): 1.34 | Drug uptake (Intestine [7]): 44.3 %ID | Drug uptake (Muscle tissue [8]): 0.25 % ID/g | Drug uptake (Lung [9]): 0.2 %ID | Drug uptake (Mus musculus [10]): 11.8 %ID | Drug uptake (Muscle tissue [11]): 0.35 % ID/g | Drug uptake (Mus musculus [12]): 1.1 %ID | Drug uptake (Femur [13]): 0.66 % ID/g | Drug uptake (Heart [14]): 0.1 %ID | Drug uptake [15]: 76.6 %ID | Drug uptake (Blood [16]): 0.63 % ID/g | Stability [17]: 91.5% | Ratio (Nucleic Acid [18]): 2 | Drug uptake (Blood [19]): 1.5 %ID | Drug uptake (Stomach [20]): 1.1 %ID | Drug uptake (Mus musculus [21]): 1.4 %ID | Drug uptake (Brain [22]): 0 %ID | Drug uptake (Kidney [23]): 20.1 %ID | Drug uptake (Lung [24]): 0.7 %ID | Drug uptake (Liver [25]): 24.7 %ID | Drug uptake (Femur [26]): 1.25 % ID/g | logD [27]: 1.2 | Stability (Plasma [28]): 40.6% | Drug uptake (Brain [29]): 0 %ID | Drug uptake (Femur [30]): 0.57 % ID/g | Drug uptake (Stomach [31]): 1.2 %ID | Drug uptake (Mus musculus [32]): 11.9 %ID | Drug uptake (Mus musculus [33]): 34.8 %ID | Drug uptake (Blood [34]): 4.8 %ID | Drug uptake (Liver [35]): 4.3 %ID | Drug uptake (Intestine [36]): 17.7 %ID | Drug uptake (Heart [37]): 0.3 %ID | Stability (Plasma [38]): 94.7% | Drug uptake (Blood [39]): 1.57 % ID/g | Ratio (Nucleic Acid [40]): 1.02

O=c1nc2oc(-c3ccc(OCCCCCCF)cc3)cc2cn1[C@H]1C[C@H](O)[C@@H](CO)O1
IC50 [41]: 4.1 µM | IC50 [42]: > 500 µM | IC50 [43]: > 500 µM
